The test system of one assay is SN12C. The experiment in a line: Growth inhibition of human SN12C cells after 48 hrs by sulforhodamine B assay. The assay is classed as functional. In a few lines:
(§1)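 NCI 60-cell-line screen: cells exposed 48 h to five 10-fold dilutions starting at 100 μM (range 10−4 to 10−8 M), then stained with sulforhodamine B. Optical densities relative to control plotted against log concentration. GI50 interpolated between points above and below 50% growth. Single determinations.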
Background: The SRB assay estimates cell density from bound dye.

A further assay deals with DU-145. Put plainly: Growth inhibition of human DU145 cells after 48 hrs by sulforhodamine B assay. It counts as functional. As to conditions: DU-145, 48 h. In a few lines:
as §1

In another assay the test system is HOP-62. Put plainly: Growth inhibition of human HOP62 cells after 48 hrs by sulforhodamine B assay. Particulars: HOP-62, 48 h. It counts as functional. In a few lines: as §1
The subject of the next assay is UACC-62. Put plainly: Growth inhibition of human UACC62 cells after 48 hrs by sulforhodamine B assay. The assay is classed as functional. Particulars: UACC-62, 48 h. In a few lines:
as §1

Assay [1] addresses T1, DNA topoisomerase 1 (Homo sapiens) (UniProt P11387).
T1 sequence (whole entry): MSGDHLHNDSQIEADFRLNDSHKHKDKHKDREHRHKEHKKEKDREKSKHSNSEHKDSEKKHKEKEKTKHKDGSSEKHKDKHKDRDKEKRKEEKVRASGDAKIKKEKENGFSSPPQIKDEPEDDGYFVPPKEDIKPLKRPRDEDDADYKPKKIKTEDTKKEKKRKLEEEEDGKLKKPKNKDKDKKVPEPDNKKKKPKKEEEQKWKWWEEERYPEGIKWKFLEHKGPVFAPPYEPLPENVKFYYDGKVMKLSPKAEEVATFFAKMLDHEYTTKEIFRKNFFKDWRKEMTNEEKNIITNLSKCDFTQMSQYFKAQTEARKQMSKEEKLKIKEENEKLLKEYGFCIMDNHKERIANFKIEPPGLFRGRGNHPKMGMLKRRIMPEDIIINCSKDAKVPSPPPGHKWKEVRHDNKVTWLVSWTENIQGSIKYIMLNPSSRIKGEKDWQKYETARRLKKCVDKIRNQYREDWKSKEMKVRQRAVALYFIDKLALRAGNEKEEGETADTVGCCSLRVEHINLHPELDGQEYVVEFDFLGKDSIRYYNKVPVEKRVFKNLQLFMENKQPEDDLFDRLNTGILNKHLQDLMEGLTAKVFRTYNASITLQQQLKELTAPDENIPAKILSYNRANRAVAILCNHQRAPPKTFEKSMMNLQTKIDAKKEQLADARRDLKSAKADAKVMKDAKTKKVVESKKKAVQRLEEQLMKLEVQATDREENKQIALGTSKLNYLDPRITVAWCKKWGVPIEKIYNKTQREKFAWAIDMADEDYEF
The experiment in a line: Inhibition of human recombinant topoisomerase 1-mediated DNA cleavage using [32P]-3'-end-labeled 117-bp DNA fragment as substrate at 100 uM after 20 mins by SDS-PAGE analysis. In a few lines: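 Human recombinant Top1 purified from baculovirus. Substrate: 117-bp oligonucleotide 3′-end-labeled by Klenow fill-in with [α-32P]dGTP, ~2 nM. Compounds tested at 0.1–100 μM. Stopped with 0.5% SDS plus formamide loading dye. Cleavage sites scored on gel.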

Another assay deals with SF-539. Put plainly: Growth inhibition of human SF539 cells after 48 hrs by sulforhodamine B assay. The assay is classed as functional. As to conditions: SF-539, 48 h. In a few lines: as §1
The test system of the next assay is MCF7. The experiment in a line: Growth inhibition of human MCF7 cells after 48 hrs by sulforhodamine B assay. It counts as functional. As to conditions: MCF7, 48 h. In a few lines: as §1

The text below walks through data of ChEMBL document CHEMBL2021884, “Azaindenoisoquinolines as topoisomerase I inhibitors and potential anticancer agents: a systematic study of structure-activity relationships” (2012).

The structures appear in SMILES notation. Activity calls are given as the source filed them. The rule behind the calls is not given here.

On to `COc1cc2c3c(n(C)c(=O)c2cc1OC)-c1cc2c(cc1C3=O)OCO2`, for which the 50% growth inhibitory concentration (GI50) with SN12C stood at 26 µM; with DU-145 it was 4.8 µM; in the assay on HOP-62 it was 2800 nM; with UACC-62, 560 nM; in the assay on SF-539, 1700 nM; in the assay with MCF7 it was 1900 nM. In assay [1], the inhibition result is “Active”.

A word on the GI50: it is the concentration at which growth is held to half of that of the control. The low end stands for more potent growth inhibition, the high end for less potent growth inhibition.
